Active and inactive are the calls of the source. The rule behind the calls is not given here.
Assays:
[1] = target: T1, Ectonucleotide pyrophosphatase/phosphodiesterase family member 1 (Homo sapiens) (UniProt P22413); assay: Inhibition of human NPP1 transfected in COS7 cells at 100 uM using pNP-TMP as substrate incubated for 35 mins relative to control; type: cell-based
T1 sequence (whole entry): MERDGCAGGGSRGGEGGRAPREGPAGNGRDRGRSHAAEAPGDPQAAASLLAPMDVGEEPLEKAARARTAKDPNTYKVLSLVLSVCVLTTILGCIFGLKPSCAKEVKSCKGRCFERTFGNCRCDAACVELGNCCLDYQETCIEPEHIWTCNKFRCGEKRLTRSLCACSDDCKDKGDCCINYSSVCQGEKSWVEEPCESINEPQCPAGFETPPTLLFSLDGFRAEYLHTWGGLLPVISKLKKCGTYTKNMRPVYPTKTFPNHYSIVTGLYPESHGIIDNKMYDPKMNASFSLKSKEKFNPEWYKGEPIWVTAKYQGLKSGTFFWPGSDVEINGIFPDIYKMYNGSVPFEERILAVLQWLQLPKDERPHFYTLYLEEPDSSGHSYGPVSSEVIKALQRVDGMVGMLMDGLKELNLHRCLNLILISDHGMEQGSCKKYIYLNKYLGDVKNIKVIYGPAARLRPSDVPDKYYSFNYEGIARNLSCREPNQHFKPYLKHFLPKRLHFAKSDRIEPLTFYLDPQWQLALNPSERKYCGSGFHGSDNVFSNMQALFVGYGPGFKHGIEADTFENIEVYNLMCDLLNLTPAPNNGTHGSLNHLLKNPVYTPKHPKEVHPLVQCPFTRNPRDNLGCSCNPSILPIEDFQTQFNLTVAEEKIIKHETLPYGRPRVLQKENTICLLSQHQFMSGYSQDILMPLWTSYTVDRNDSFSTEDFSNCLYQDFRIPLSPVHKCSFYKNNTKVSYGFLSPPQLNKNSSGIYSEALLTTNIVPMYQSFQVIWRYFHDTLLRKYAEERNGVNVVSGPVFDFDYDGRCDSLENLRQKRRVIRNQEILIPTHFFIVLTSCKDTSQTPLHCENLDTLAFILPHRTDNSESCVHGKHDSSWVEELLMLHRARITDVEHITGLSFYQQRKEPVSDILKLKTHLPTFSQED
Summary of the method: (§1)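 Human NPP1 or NPP3 expressed in COS-7 cells by plasmid/Lipofectamine transfection, harvested 48-72 h later. Membrane fractions prepared by sonication and 300 g centrifugation, stored with 7.5% glycerol; protein measured by Bradford. Assay buffer: 50 mM Tris-HCl, 5 mM MgCl2, 0.1 mM ZnCl2, pH 9.5. Triplicates ± S.E.M.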

[2] = target: T2, Ectonucleotide pyrophosphatase/phosphodiesterase family member 3 (Homo sapiens) (UniProt O14638); assay: Inhibition of human NPP3 transfected in COS7 cells at 100 uM using pNP-TMP as substrate incubated for 35 mins relative to control; type: cell-based; summary of the method: as §1
T2 sequence (whole entry): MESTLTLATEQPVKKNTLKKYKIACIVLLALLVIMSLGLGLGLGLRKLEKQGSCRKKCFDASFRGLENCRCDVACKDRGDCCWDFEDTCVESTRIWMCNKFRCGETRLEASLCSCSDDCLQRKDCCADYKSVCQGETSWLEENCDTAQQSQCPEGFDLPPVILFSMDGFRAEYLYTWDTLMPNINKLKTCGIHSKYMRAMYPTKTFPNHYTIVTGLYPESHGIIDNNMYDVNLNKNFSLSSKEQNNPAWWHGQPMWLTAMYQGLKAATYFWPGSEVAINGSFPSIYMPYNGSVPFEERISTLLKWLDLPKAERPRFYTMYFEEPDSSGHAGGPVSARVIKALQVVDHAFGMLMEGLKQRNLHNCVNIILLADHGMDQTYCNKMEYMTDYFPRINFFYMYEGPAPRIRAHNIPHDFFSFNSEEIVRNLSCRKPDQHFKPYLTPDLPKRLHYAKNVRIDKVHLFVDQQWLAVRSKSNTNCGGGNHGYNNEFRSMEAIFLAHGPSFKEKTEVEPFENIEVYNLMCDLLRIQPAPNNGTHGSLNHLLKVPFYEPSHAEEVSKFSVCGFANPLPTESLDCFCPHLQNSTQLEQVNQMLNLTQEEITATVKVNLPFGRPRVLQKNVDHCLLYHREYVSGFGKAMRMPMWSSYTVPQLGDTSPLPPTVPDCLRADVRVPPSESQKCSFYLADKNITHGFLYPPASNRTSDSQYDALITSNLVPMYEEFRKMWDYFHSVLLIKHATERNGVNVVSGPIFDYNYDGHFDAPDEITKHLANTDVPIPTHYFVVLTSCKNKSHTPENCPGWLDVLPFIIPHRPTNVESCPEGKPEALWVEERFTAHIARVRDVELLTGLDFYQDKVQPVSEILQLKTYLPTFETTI

MCF7 [3] = assay: Antiproliferative activity against human MCF7 cells assessed as reduction in cell growth at 10 uM incubated for 24 hrs by MTT assay relative to control; type: functional
Summary of the method: (§2)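 MTT assay. Cells seeded at 4 × 10^4 per well and incubated overnight. Treated 24 h; DMSO served as negative control and doxorubicin as positive control. MTT dye 0.5 mg/mL added for 2 h at 37 °C, formazan dissolved in DMSO, absorbance read at 570 nm. Single-concentration screen at 10; dose-dependent dilutions gave IC50. WI-38 fibroblasts grown in DMEM with 10% FBS and 1% penicillin/streptomycin. Triplicate means ± S.E.M.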

HT-29 [4] = assay: Antiproliferative activity against human HT-29 cells assessed as reduction in cell growth at 10 uM incubated for 24 hrs by MTT assay relative to control; type: functional; summary of the method: as §2
[5] = target: T3, Ectonucleotide pyrophosphatase/phosphodiesterase family member 1 (Homo sapiens, UniProt P22413); assay: Inhibition of human NPP1 transfected in COS7 cells using pNP-TMP as substrate incubated for 35 mins; type: cell-based
T3 sequence (P22413 whole entry): T1 sequence (whole entry)

[6] = target: T4, Ectonucleotide pyrophosphatase/phosphodiesterase family member 3 (Homo sapiens, UniProt O14638); assay: Inhibition of human NPP3 transfected in COS7 cells using pNP-TMP as substrate incubated for 35 mins; type: cell-based
T4 sequence (O14638 whole entry): T2 sequence (whole entry)

HT-29 [7] = assay: Antiproliferative activity against human HT-29 cells assessed as reduction in cell growth incubated for 24 hrs by MTT assay; type: functional, cell-based; conditions: HT-29, 24 h
Summary of the method: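 HT-29 colon cancer cells seeded per well and incubated overnight, then exposed for 24 h to serial dilutions of compound (10 mM DMSO stock diluted in medium), with doxorubicin and DMSO controls. MTT (0.5 mg/mL) added for 2 h at 37 °C, formazan dissolved in DMSO, absorbance read at 570 nm. IC50 from triplicate assays, mean ± S.E.M.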

WI-38 = assay: Cytotoxicity against human WI-38 cells assessed as reduction in cell growth incubated for 24 hrs by MTT assay; type: cell-based; conditions: WI-38, 24 h; summary of the method: as §2
[8] = Toxicity in BALB/c mouse assessed as glucose level at 10 mg/kg, ip measured at 0 hrs (reference value: 106 to 141 mg/dl); type: organism-based; conditions: in vivo
Summary of the method: (§3)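 Male BALB/c mice weighing 30-35 g, five per group. Given i.p. at 10 or 20 mg/kg in (2-hydroxypropyl)-β-cyclodextrin solution. Control group received vehicle alone. Blood glucose (mg/dL) measured at 0, 30, 60, 90 and 120 min after injection.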

[9] = Toxicity in BALB/c mouse assessed as glucose level at 20 mg/kg, ip measured at 0 hrs (reference value: 106 to 141 mg/dl); type: organism-based; conditions: in vivo; summary of the method: as §3
[10] = Toxicity in BALB/c mouse assessed as glucose level at 10 mg/kg, ip measured at 30 mins (reference value: 106 to 141 mg/dl); conditions: in vivo
[11] = Toxicity in BALB/c mouse assessed as glucose level at 10 mg/kg, ip measured at 60 mins (reference value: 106 to 141 mg/dl); conditions: in vivo
[12] = Toxicity in BALB/c mouse assessed as glucose level at 10 mg/kg, ip measured at 90 mins (reference value: 106 to 141 mg/dl); conditions: in vivo
[13] = Toxicity in BALB/c mouse assessed as glucose level at 20 mg/kg, ip measured at 30 mins (reference value: 106 to 141 mg/dl); conditions: in vivo
[14] = Toxicity in BALB/c mouse assessed as glucose level at 20 mg/kg, ip measured at 60 mins (reference value: 106 to 141 mg/dl); conditions: in vivo
[15] = Toxicity in BALB/c mouse assessed as glucose level at 20 mg/kg, ip measured at 90 mins (reference value: 106 to 141 mg/dl); conditions: in vivo
[16] = Toxicity in BALB/c mouse assessed as glucose level at 10 mg/kg, ip measured at 120 mins (reference value: 106 to 141 mg/dl); conditions: in vivo
[17] = Toxicity in BALB/c mouse assessed as glucose level at 20 mg/kg, ip measured at 120 mins (reference value: 106 to 141 mg/dl); conditions: in vivo
[18] = target: T3, Ectonucleotide pyrophosphatase/phosphodiesterase family member 1; assay: Inhibition of NPP1 (unknown origin) transfected in COS7 cells using pNP-TMP as substrate incubated for 35 mins by spectrophotometric method; type: cell-based; summary of the method: as §1
MCF7 [19] = assay: Antiproliferative activity against human MCF7 cells assessed as reduction in cell growth at 100 uM incubated for 24 hrs by MTT assay relative to control; type: functional
[20] = target: T1, Ectonucleotide pyrophosphatase/phosphodiesterase family member 1 (Homo sapiens); assay: Non-competitive inhibition of human NPP1 transfected in COS7 cells at 0.5 to 1.5 uM using pNP-TMP as substrate incubated for 35 mins by Lineweaver-Burk plot analysis; type: cell-based; conditions: dose 0.5-1.5 µM
Summary of the method: (§4)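 Kinetics with pNP-TMP at 0.0, 1.25, 2.50, 5.0, 7.5 and 10.0 mM in Tris-HCl 50 mM, MgCl2 5 mM, ZnCl2 0.1 mM, pH 9.5. Incubated at 37 °C and read over 35 min at 5-min intervals. Enzyme from transfected COS-7 membrane fractions.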

MCF7 [21] = assay: Antiproliferative activity against human MCF7 cells assessed as reduction in cell growth incubated for 24 hrs by MTT assay; type: functional, cell-based; conditions: MCF7, 24 h; summary of the method: as §2
[22] = target: T4, Ectonucleotide pyrophosphatase/phosphodiesterase family member 3; assay: Inhibition of NPP3 (unknown origin) transfected in COS7 cells using pNP-TMP as substrate incubated for 35 mins by spectrophotometric method; type: cell-based; summary of the method: as §1
[23] = target: T2, Ectonucleotide pyrophosphatase/phosphodiesterase family member 3 (Homo sapiens); assay: Competitive inhibition of human NPP3 transfected in COS7 cells at 0.1 to 1 uM using pNP-TMP as substrate incubated for 35 mins by Lineweaver-Burk plot analysis; type: cell-based; conditions: dose 0.1-1 µM; summary of the method: as §4

Compound | IC50 [5] | IC50 [6] | inhibition at 10 µM (MCF7 [3]) | inhibition at 10 µM (HT-29 [4]) | other results
O=C(NS(=O)(=O)c1ccc2ccccc2c1)n1ccc2cccnc21 |  |  | 1.9% | 16.2% | inhibition [1]: 48.6%; inhibition [2]: 44.1%
O=C(NS(=O)(=O)c1ccccc1)n1ccc2cc(Br)cnc21 | 8.3 µM | 2010 nM | 16.8% | 14.6% | 
O=C(NS(=O)(=O)c1ccc(Cl)cc1)n1ccc2cccnc21 | 10.4 µM | 880 nM | 33.5% | 54.4% | 
Cc1ccc(S(=O)(=O)NC(=O)n2ccc3c(N(C)C)ccnc32)cc1 |  |  | 5.6% | 21.4% | inhibition [1]: 41.5%; inhibition [2]: 45.7%
COc1ccc(-c2nn(-c3cccc(NS(=O)(=O)c4ccc(C)cc4)c3)cc2-c2ccncc2)cc1Cl |  |  |  |  | IC50 [18]: 180 nM; inhibition at 100 µM (MCF7 [19]): 40.3%
O=C(NS(=O)(=O)c1ccccc1)n1ccc2cccnc21 | 4.5 µM |  | 18.9% | 23.6% | inhibition [2]: 37.5%
COc1cccc2c1C(=O)c1c(O)c3c(c(O)c1C2=O)C[C@@](O)(C(=O)CO)C[C@@H]3O[C@H]1C[C@H](N)[C@H](O)[C@H](C)O1 [DOXORUBICIN] |  |  | 96.8% | 94.3% | IC50 (HT-29 [7]): 1400 nM; IC50 (WI-38): 1.96 µM
O=C(NS(=O)(=O)c1ccccc1)n1ccc2c(Cl)ccnc21 | 1.08 µM | 26100 nM | 3.32% | 47.6% | 
Oc1ccc(-c2nn(-c3cccc(NC(=S)Nc4ccccc4)c3)cc2-c2ccncc2)cc1Cl |  |  |  |  | IC50 [22]: 210 nM; inhibition at 100 µM (MCF7 [19]): 35.6%
CN(C)c1ccnc2c1ccn2C(=O)NS(=O)(=O)c1ccccc1 | 2.77 µM | 550 nM | 26.9% | 17.6% | inhibition [23]: Active

Continued, in another order:

IC50 [5] | IC50 [6] | Compound | inhibition at 10 µM (MCF7 [3]) | inhibition at 10 µM (HT-29 [4]) | other results
1.55 µM | 590 nM | Cc1ccc(S(=O)(=O)NC(=O)n2ccc3cc(Br)cnc32)cc1 | 28% | 82.4% | IC50 (HT-29 [7]): 1580 nM; IC50 (WI-38): 18.4 µM; Activity [8]: 108 mg/dL; Activity [9]: 114 mg/dL; Activity [10]: 103 mg/dL; Activity [11]: 122 mg/dL; Activity [12]: 124 mg/dL; Activity [13]: 113 mg/dL; Activity [14]: 114 mg/dL; Activity [15]: 128 mg/dL; Activity [16]: 121 mg/dL; Activity [17]: 121 mg/dL
 | 3720 nM | Cc1ccc(S(=O)(=O)NC(=O)n2ccc3cccnc32)cc1 | 20.3% | 33.4% | inhibition [1]: 47.9%
178 µM | 25300 nM | O=C(NS(=O)(=O)c1ccc2ccccc2c1)n1ccc2cc(Br)cnc21 | 28.8% | 60.1% | 
1.15 µM | 2130 nM | O=C(NS(=O)(=O)c1cccc([N+](=O)[O-])c1)n1ccc2cc(Br)cnc21 | 43% | 58.5% | 
0.8 µM | 1170 nM | O=C(NS(=O)(=O)c1cccc([N+](=O)[O-])c1)n1ccc2cccnc21 | 70.7% | 18.9% | inhibition [20]: Active; IC50 (MCF7 [21]): 4.7 µM; IC50 (WI-38): > 20 µM
3.29 µM | 1310 nM | O=C(NS(=O)(=O)c1ccc2ccccc2c1)n1ccc2c(Cl)ccnc21 | 28.6% | 58.2% | 

— ChEMBL document CHEMBL4814002, “Synthesis, biological evaluation, and docking studies of novel pyrrolo[2,3-b]pyridine derivatives as both ectonucleotide pyrophosphatase/phosphodiesterase inhibitors and antiproliferative agents” (Eur J Med Chem, 2021)
